# Measurements: ChEMBL document CHEMBL4311977, “Design and synthesis of parthenolide and 5-fluorouracil conjugates as potential anticancer agents against drug resistant hepatocellular carcinoma” (Eur J Med Chem, 2019)
# Activity calls are given as the source filed them. The rule behind the calls is not given here.
# Legend:
# [1] = system: Bel7402/5-FU; assay: Induction of apoptosis in human Bel7402/5-FU cells assessed as activation of caspase-3 at 0.5 to 5 uM incubated for 24 hrs by Western blot analysis; assay type: functional, cell-based
# Summary of the method: (§1)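 Bel-7402/5-FU cells were seeded at 5 × 10⁵ per well and left 12 h, then treated with four concentrations (0.5, 1, 2, 5) for 24 h. Cells were PBS-washed and lysed in RIPA on ice for 30 min, then denatured at 100 °C for 5 min. Lysates went through SDS-PAGE and PVDF transfer, 5% milk blocking for 1 h at room temperature, primary antibodies, and HRP secondary for 2 h at room temperature.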
# [2] = system: Bel7402/5-FU; assay: Induction of apoptosis in human Bel7402/5-FU assessed as late apoptotic cells at 2.5 uM incubated for 48 hrs by annexinV-FITC/propidium iodide staining based flow cytometry (reference value: 0.268 to 0.945 %)
# [3] = system: Bel7402/5-FU; assay: Induction of apoptosis in human Bel7402/5-FU cells assessed as increase in cytochrome C level at 0.5 to 5 uM incubated for 24 hrs by Western blot analysis; assay type: functional, cell-based; summary of the method: as §1
# [4] = system: Bel7402/5-FU; assay: Induction of apoptosis in human Bel7402/5-FU assessed as necrotic cells at 2.5 uM incubated for 48 hrs by annexinV-FITC/propidium iodide staining based flow cytometry (reference value: 0.024 to 0.157 %)
# [5] = system: Bel7402/5-FU; assay: Potency index, ratio of parthenolide IC50 to compound IC50 for antiproliferative activity against human Bel7402/5-FU cells; assay type: functional
# [6] = system: Bel7402/5-FU; assay: Induction of apoptosis in human Bel7402/5-FU cells assessed as activation of caspase-9 at 0.5 to 5 uM incubated for 24 hrs by Western blot analysis; assay type: functional, cell-based; summary of the method: as §1
# [7] = system: Bel7402/5-FU; assay: Down regulation of ABCC1 expression in human Bel7402/5-FU cells incubated for 24 hrs by western blot analysis; assay type: functional, cell-based; summary of the method: as §1
# [8] = Therapeutic index, ratio of IC50 for mouse 3T3 cells to IC50 for human Bel7402 cells; assay type: toxicity; settings: mouse 3T3 cells versus human Bel7402 cells, read-out: TI
# [9] = system: Bel7402/5-FU; assay: Induction of apoptosis in human Bel7402/5-FU assessed as viable cells at 2.5 uM incubated for 48 hrs by annexinV-FITC/propidium iodide staining based flow cytometry (reference value: 96.9 to 97.1 %)
# [10] = system: Bel7402/5-FU; assay: Induction of apoptosis in human Bel7402/5-FU assessed as apoptotic cells at 5 uM incubated for 48 hrs by annexinV-FITC/propidium iodide staining based flow cytometry (reference value: 3.37 +/- 0.47 %)
smiles,measurement,setting,value
C=C1C(=O)O[C@H]2[C@H]1CC/C(COC(=O)Cn1cc(F)c(=O)n(Cc3ccc(C(F)(F)F)cc3)c1=O)=C\CC[C@@]1(C)O[C@@H]21,Activity,[1],Active
same,Activity,[2],4.86%
same,Activity,[3],Active
same,Activity,[4],1.87%
same,Ratio IC50,[5],5.8
same,Activity,[6],Active
same,Activity,[7],Dose-dependent effect
same,selectivity ratio,[8],2.3
same,viability at 2.5 µM,[9],85.6%
same,Activity,[10],77.97%
